Bioassay records: PubChem BioAssay, NMMLSC
Arrestin-AP2 inh: inhibitors of beta-arrestin/AP2 binding, primary screen, biochemical, GPCR trafficking, flow cytometry. beta-arrestin 1 C-terminal peptide binding to AP2 beta2-adaptin appendage (human). FITC-arrestin peptide / GST-AP2 beads; AP2 beta2 appendage carries R879A mutation. inhibition, % at 10 µM. 0.31% of 340,000 active. AID 504490, 2011;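 active = inhibition above a set limit, near 3 SD of compounds lacking own fluorescence, cut at about 54% in these data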;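 note: plate controls were DMSO wells for no effect and 5 µM unlabelled arrestin peptide for full effect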
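System: GST-AP2 R879A bound to glutathione beads, E. coli-expressed. Also added: 50 nM FITC-arrestin peptide. Schedule: compound with beads 12 min RT, then probe 1 h RT. Signal: bead flow cytometry, FITC channel. Read-out basis: percent response.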
GSH fluor: compound fluorescence on glutathione beads, profiling panel, artefact control, biophysical, 488/530 nm, flow cytometry; 0.25% of 190,000 active; fluorescence (KMESF) at 10 µM; GSH beads flow cytometry, compound fluorescence 488/530 nm; active compounds read high; in the data active = fluorescence above about 89;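 note: glutathione beads carrying GST-tagged Bcl family fusion proteins plus one bare bead set; values are compound well signal with DMSO vehicle wells as background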
Pemphigus Ab inh: inhibitors of pemphigus antibody binding to DSG3, primary screen, biochemical, bead-based, flow cytometry, scFv-GFP; binding (percent of control), % at 10 µM; Desmoglein-3 (Homo sapiens), P32926; DSG3-coupled beads, scFv-anti-DSG3-GFP binding; active compounds read low; 0.48% of 310,000 active;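 active = binding more than 3 SD below its plate's average and above zero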;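 note: hits lower antibody fragment binding to DSG3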
Avidin bead fluor: green autofluorescence of compounds with avidin beads – biophysical, 488/530 nm, flow cytometry, artefact control, profiling panel; 0.38% of 220,000 active; AID 1775, 2009; compound fluorescence 488/530 nm; active compounds read high; fluorescence (KMESF) at 10 µM; in the data active = fluorescence above about 47
* marks the source's active call; other numbers are inactive results; i = inactive; nt = no result given. Only some compounds are listed: those with a hit (about 1.1% of all), similar ones and a draw of the others.

SMILES	Arrestin-AP2 inh	GSH fluor	Pemphigus Ab inh	Avidin bead fluor
O=C1C2C3C=CC(C3)C2C(=O)N1c1cccc2cccnc12 (stereo not given)	-2	36	nt	13
Cc1ccc(S(=O)(=O)N2CCOCC2)cc1C(=O)OCC(=O)N(Cc1ccccc1)C(C)C	2	nt	98	nt
CSc1ncccc1C(=O)NC1CCCc2c1cnn2-c1ccc(C)c(C)c1 (stereo not given)	23	nt	nt	nt
Oc1ccccc1C=NN=CC=Cc1ccccc1	7	nt	92	nt
O=C(CN1C(=O)C2C3C=CC(C3)C2C1=O)OCC(=O)c1ccc(Br)cc1 (stereo not given)	4	nt	100	nt
O=C(Nc1ccc(C(F)(F)F)cc1-c1ccccc1)c1ccccc1	6	10	65*	3
O=C(Nc1ccc2oc(=O)ccc2c1)c1ccc(-c2ccccc2[N+](=O)[O-])o1	-8	nt	83*	5
Cc1ccc(-c2nc3sc4c(c3c(=O)n2N)CC(C)(C)OC4)cc1	4	25	nt	55*
CCOc1ccc2[nH]c(=O)c(C(c3nnnn3C3CCCCC3)N3CCN(C)CC3)cc2c1 (stereo not given)	10	26	94	26
CCOC(=O)C1=C(O)/C(=C/c2ccc(-c3ccccc3C(=O)O)o2)SC1=Nc1ccc(C)cc1	16	nt	71*	nt
O=C(Nc1ccc2ccccc2c1)c1onc2c1CCCC2	9	9	99	57*
N#CC[C@H](c1ccccc1)N1CCN(Cc2ccccc2)CCC1=O	-5	nt	104	nt
COc1ccc(Cl)cc1N1C(=O)CC(N2CCc3ccccc32)C1=O (stereo not given)	1	264*	99	7
COCCCn1c(SCC(=O)Nc2ccc(C(C)=O)cc2)nc2ccccc2c1=O	2	259*	96	7
O=[N+]([O-])c1ccc(N2CCN(Cc3ccccc3)CC2)nc1	3	12	97	23
C=CCn1c(SCC(=O)c2ccc(O)c(O)c2)nnc1-c1ccccc1OC	22	247*	99	4
CCCSc1nc(N)c(C#N)c(-c2ccc(C)cc2)c1C#N	-9	28	nt	21
CCCc1cc(=O)[nH]c(SCC(=O)Nc2ccc3ccccc3c2)n1	18	nt	103	nt
CCn1c(CSc2nnc3ccccn23)nc2cc(C(=O)O)ccc21	20	14	36*	40
COc1ccc(CNC(=O)/C=C/c2cc([N+](=O)[O-])ccc2OC(F)F)cc1	30	32	140	7
CC(=O)Oc1ccc2c(c1)Oc1cc(OC(C)=O)ccc1C21OC(=O)c2ccccc21	-155	200*	i	399*
COc1cccc(NC(=O)/C=C/c2ccc(S(=O)(=O)N3CCOCC3)cc2)c1	36	nt	73*	nt
COc1ccc(CCNC(=O)C2CC3Cn4c(nc5ccccc54)C3N2Cc2ccccc2)cc1 (stereo not given)	5	nt	101	nt
O=c1[nH]c(Cc2ccccc2)nc2c1oc1ccccc12	10	20	102	18
NNc1nc2c(-c3ccc(Cl)cc3)nnn2c2ccccc12	-11	17	68*	12
SMILES	Arrestin-AP2 inh	GSH fluor	Pemphigus Ab inh	Avidin bead fluor
Oc1c(Br)cc(Br)cc1/C=N/N1CCN(Cc2ccccc2)CC1	nt	17	96	107*
Cc1ccc(-c2nn(CC(=O)N3CCOCC3)c(=O)c3ccccc23)cc1S(=O)(=O)N(C)C	7	nt	90	62*
CC(=O)Nc1ccc2c(c1)C(=O)c1ccccc1C2=O	-6	27	109	59*
Cc1ccccc1NC(=S)NCc1ccc2c(c1)cc(C)n2C	0	16	66*	7
CCOC(=O)N1CCC2(CC1)NC(=O)c1ccccc1N2	nt	nt	102	nt
Cc1ccc(CN(C)C(=O)COC(=O)CSc2ccc(C(N)=O)cc2[N+](=O)[O-])cc1	9	nt	118	nt
CCn1c(=O)n(CC(=O)NC2CCCC(C)C2C)c(=O)c2ccccc21 (stereo not given)	2	38	nt	99*
COc1ccc(C(=O)NNC(=O)c2cccc(S(=O)(=O)N3CCOCC3)c2)cc1	4	nt	103	nt
Cc1cc(C(=O)OCC(=O)NC(C)C)c(C)o1	-7	269*	94	7
CCOC(=O)C1=C(COC(=O)C2CC(=O)N(CCc3ccccc3)C2)NC(=O)NC1C (stereo not given)	4	nt	104	nt
Cn1c(=O)c(C(=O)NNC(=O)c2ccccc2Cl)c(O)c2ccccc21	24	nt	95	nt
